# ADAM10 inh – inhibits human ADAM10; O14672; recombinant ADAM10, EDANS/DABCYL FRET peptide cleavage, 3 h; inhibition, % at 7 µM; 0.62% of 370,000 active;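 active = inhibition above a per-campaign cutoff equal to the mean of compounds falling between control-based bounds plus 3 SD, cut at about 20% in these data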;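 note: 0% = DMSO wells while the 100% control is not disclosed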
# ADAM17 inh – inhibitors of human ADAM17 | recombinant ADAM17, EDANS/DABCYL FRET peptide cleavage | inhibition, % at 6.95 µM | 0.83% of 370,000 active;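 active = inhibition above the mean of compounds lying between control limits plus 3 SD, set per campaign, cut at about 8.5% in these data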;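 note: 0% = DMSO-only wells as the low control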
# Target sequence (P78536 215-824 limits assumed): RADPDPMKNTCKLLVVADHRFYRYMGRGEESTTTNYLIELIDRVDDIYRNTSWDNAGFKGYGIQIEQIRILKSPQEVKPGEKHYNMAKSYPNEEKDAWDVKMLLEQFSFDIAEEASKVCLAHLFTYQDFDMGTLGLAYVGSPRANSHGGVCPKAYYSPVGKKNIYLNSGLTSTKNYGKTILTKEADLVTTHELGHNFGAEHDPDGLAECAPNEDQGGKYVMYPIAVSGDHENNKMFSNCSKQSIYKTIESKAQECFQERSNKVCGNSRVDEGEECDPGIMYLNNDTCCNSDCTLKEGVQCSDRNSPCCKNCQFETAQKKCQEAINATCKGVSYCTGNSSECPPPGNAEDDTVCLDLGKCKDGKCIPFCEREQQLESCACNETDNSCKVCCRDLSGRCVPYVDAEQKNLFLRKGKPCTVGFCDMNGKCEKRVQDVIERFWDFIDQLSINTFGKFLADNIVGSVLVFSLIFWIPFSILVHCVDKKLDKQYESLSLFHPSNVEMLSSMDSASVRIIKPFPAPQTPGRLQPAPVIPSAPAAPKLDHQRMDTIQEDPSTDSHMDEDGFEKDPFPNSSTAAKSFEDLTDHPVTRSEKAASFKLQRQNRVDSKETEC
# proKLK7 act – activators of human kallikrein-7 zymogen; 0.9% of 370,000 active; AID 652039; purified proKLK7, EDANS-DABCYL substrate fluorescence; 100% is mature enzyme control, 0% vehicle; P49862; activation, % at 7 µM;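 active = activation above the mean of all tested compounds plus 3 SD, computed per campaign excluding outliers beyond control limits, cut at about 13% in these data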
# NR2E3 ag-1 – agonists of human nuclear receptor NR2E3; Q9Y5X4; GST-NR2E3/biotin-RetCOR TR-FRET, 1536-well; inhibition of corepressor binding, % at 4.78 µM; 0.12% of 320,000 active;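 active = percent inhibition above the cutoff of mean plus 3 SD of all tested compounds, set per screening campaign, cut at about 20% in these data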;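 note: 0% = DMSO wells and 100% = biotin wells as full block of FRET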
#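 System: GST-NR2E3 and biotin-RetCOR proteins; probe or stimulus: 7 nM biotin-RetCOR; doses: compound at 4.8 µM, single dose; schedule: Compound–protein incubation for 5 h at 4 °C; detection: time-resolved FRET; read-out: percent inhibition; controls: biotin wells as high control, 0.6% DMSO wells as low control; format: 1536-well plates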
# JMJD2C inh – inhibitors of human GASC-1 (JMJD2C) demethylase; Q9H3R0; GST-JMJD2C(1-420) H3K9me3 demethylation, DELFIA europium; inhibition, % at 2.35 µM; 0.069% of 330,000 active; AID 2099;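 active = more than half of a compound's replicate wells show inhibition beyond 50%, single wells judged on their own value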;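 note: signal counts dimethyl H3K9 product captured on neutravidin plate; 0% = median of DMSO wells and 100% = 0.3 times that DMSO median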
# NR2E3 ag-2 – human photoreceptor-specific nuclear receptor agonism | 0.35% of 360,000 active | inhibition of corepressor binding, % at 3.98 µM | CHO-S Gal4-NCOR/VP16-NR2E3 two-hybrid, luciferase | Q9Y5X4;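 active = inhibition above the mean of all tested compounds plus 3 SD, cut at about 70% in these data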;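 note: 0% = DMSO with NR2E3 transfected cells and 100% = cells lacking NR2E3 construct; higher means lower luciferase signal from less NR2E3 corepressor binding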
# proKLK7 act conf – proKLK7 activation, confirmation | purified proKLK7, EDANS-DABCYL substrate fluorescence; scaled: vehicle 0, mature enzyme 100 | 68% of 3,200 active | activation, % at 7 µM | AID 686949 | shares compounds with proKLK7 act;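 active = activation, as change over the incubation, above the mean of all tested compounds plus 3 SD, cut at about 13% in these data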
# EDANS interfere – counter-screen for kallikrein-7 activators: EDANS-DABCYL optical interference | shares compounds with proKLK7 act | EDANS-DABCYL substrate fluorescence interference, no enzyme, 4 h; solvent 0%, active enzyme control 100% | activation, % at 7 µM | 80% of 3,200 active | AID 686952;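 active = activation above the all-compound mean plus 3 SD, ignoring values outside control-based bounds, cut at about 4.8% in these data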;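 note: value is the 4 h activation minus the activation read at time zero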
# K7 EDANS ctr – counter-screen for kallikrein-7 activators: EDANS-DABCYL interference, dose response. shares compounds with proKLK7 act. EDANS-DABCYL peptide fluorescence interference, no enzyme. EC50, µM. 20% of 250 active;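 active = compounds that raise the fluorescence signal in this interference counterscreen, with EC50 at or below 10 µM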;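 note: intact quenched peptide substrate alone read at 355 nm excitation and 520 nm emission; signal is fluorescence gain from T0 to T4 after four hours at room temperature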
# The depositor's hits bear a star; i = inactive; ? = inconclusive; / = no result shown. Only some compounds are listed: those with a hit (about 2.5% of all), similar ones and a draw of the others.
SMILES,ADAM10 inh,ADAM17 inh,proKLK7 act,NR2E3 ag-1,JMJD2C inh,NR2E3 ag-2,proKLK7 act conf,EDANS interfere,others
O=C(Cc1ccc(NC(=O)C2CCCN(C(=O)C3CCCCC3)C2)cc1)Nc1ccc(C(=O)N2CCOCC2)cc1 (stereo unspecified),1.2,3.5,1.0,/,/,-37.8,/,/,
CCOc1ccc(/C=N/NC(=O)c2nnn(-c3nonc3N)c2-c2cccs2)cc1,-1.7,-4.0,80.3*,0.2,-11.8,-18.1,-28.1,-231.5,
O=C(Nc1c(-c2ccc(F)c(F)c2)nc2ncccn12)C1CC1,i,-230.2,18.5*,/,/,/,51.6*,57.5*,
CCCCC1CC(=O)NC1(C(=O)OCC)C(=O)OCC (stereo unspecified),-5.2,-5.1,0.7,/,/,-31.2,/,/,
Cc1cc(=O)oc2c3c(cc(OCC(=O)N4CCC[C@H]4C(=O)O)c12)OC(C)(C)CC3,i,i,34.8*,2.3,?,-39.3,65.6*,64.5*,
C=C(C)Cn1c2ccc(NC(=O)CCc3cccnc3)cc2c(=O)n1C,i,-437.3,20.9*,/,/,1.4,22.6*,26.0*,
O=C(c1cccc(Cl)c1)N1CCC(=O)N(C(COCc2cccc(Cl)c2)Cc2ccccc2)CC1 (stereo unspecified),6.1,2.2,-0.2,-1.8,-2.6,10.2,/,/,
COc1ccccc1CNC(=O)c1cc(-c2ccncc2)nc2c(Cl)cccc12,1.1,-0.1,-0.2,-2.4,-28.3,-10.1,/,/,
COc1cc(OC)c2ccc(=O)oc2c1,i,i,89.9*,/,/,-25.1,49.2*,61.1*,
O=C(COc1ccccc1Cl)N1CCN(c2ccc([N+](=O)[O-])c(N3CCCCC3)c2)CC1,-1.6,-0.7,0.2,1.9,-0.6,6.2,/,/,
Cn1nc([N+](=O)[O-])c(C(C#N)c2ccccn2)c(Cl)c1=O (stereo unspecified),-7.1,-3.3,-0.5,-1.2,-7.5,-1.8,/,/,
Cc1ccc(C=Nc2ccccc2C(N)=O)s1,i,-332.0,16.9*,4.4,-0.6,-90.5,12.0,13.9*,
Nc1nc2nccc(-c3ccc(Cl)cc3)n2n1,i,i,56.9*,1.2,2.0,-25.4,70.0*,84.6*,
O=C(COC(=O)C1CCCCC1)Nc1cc([N+](=O)[O-])ccc1F,5.7,3.7,-0.1,-3.3,-8.6,-24.0,/,/,
CS(=O)(=O)NN1C(=O)c2ccccc2NC1c1c[nH]c2ccccc12 (stereo unspecified),-184.3,-54.3,13.6*,-1.1,-1.1,-38.6,0.9,1.8,
O=C(C1CCCN1S(=O)(=O)c1ccc([N+](=O)[O-])cc1)N1CCN(c2ccccc2)CC1 (stereo unspecified),-13.4,3.1,-0.7,/,/,/,/,/,
OCCC1CN(Cc2cccn2-c2ccccn2)CCN1Cc1ccccc1 (stereo unspecified),-9.9,-4.6,0.6,0.5,11.2,-1.7,/,/,
CCC(C)NC(=O)c1cc2cc3ccc(OC)cc3nc2o1 (stereo unspecified),i,i,39.9*,6.0,2.7,-96.5,44.0*,63.1*,
Cc1ccc([N+](=O)[O-])cc1S(=O)(=O)Nc1cccc(S(=O)(=O)Nc2ccccc2C(=O)O)c1,4.2,2.7,0.5,/,-1.9,-5.1,/,/,
Cc1cc2c(C)cc(=O)oc2c2c1NCCC2,i,i,68.3*,-5.6,0.7,-9.0,61.6*,63.4*,
Cc1c(CC(=O)NCC(=O)NCC(=O)N[C@@H](Cc2ccccc2)C(=O)O)c(=O)oc2c(C)c(O)ccc12,i,i,71.9*,/,/,-10.7,61.4*,73.6*,
CCN(CC)C(=O)c1cccc(-c2csc(C(O)c3ccc(F)c(F)c3)n2)c1 (stereo unspecified),-6.6,-1.4,-1.3,/,/,27.2,/,/,
CN1Cc2c(N3CCOCC3)nc3sc(C#N)c(N)c3c2CC1(C)C,i,-329.6,16.7*,0.7,-20.2,-21.6,67.8*,70.0*,
CN(C)/C=N/c1nc2nccc(-c3ccc(Cl)cc3)n2n1,-253.6,-68.7,18.0*,-0.3,15.1,-0.6,65.8*,68.8*,
CCNS(=O)(=O)c1ccc2c3c(cccc13)C(=O)N2,i,-440.6,85.9*,-3.3,-5.6,-16.7,67.8*,81.8*,
SMILES,ADAM10 inh,ADAM17 inh,proKLK7 act,NR2E3 ag-1,JMJD2C inh,NR2E3 ag-2,proKLK7 act conf,EDANS interfere,others
C[C@@H]1CN([C@@H](C)CO)C(=O)c2cc(NS(=O)(=O)c3cccs3)ccc2O[C@H]1CN(C)Cc1ccc(C(F)(F)F)cc1,9.2,3.7,-0.5,/,-10.4,-1.8,/,/,
Nc1ccc2nc(-c3ccc(N)c(Cl)c3)[nH]c2c1,i,i,77.3*,-9.6,-13.4,-62.9,67.6*,71.7*,
CN1Cc2c(N3CCOCC3)nc(SCCC#N)c(C#N)c2CC1(C)C,-25.5,-11.7,2.4,1.7,5.7,-26.5,/,/,
Cc1ccc(F)c(S(=O)(=O)NC(=O)C2(C)CCN2C(=O)Cc2ccsc2)c1 (stereo unspecified),-2.2,-1.1,-0.2,/,/,-49.7,/,/,
COC(=O)c1cc(=O)c2c(ccc3oc(=O)ccc32)[nH]1,i,-129.1,171.6*,/,/,-23.7,220.0*,220.1*,
COc1cc(OC)c(OC)cc1/C=C1/Cc2ccccc2C1=O,1.3,-3.8,21.2*,-0.7,-2.3,-0.4,91.7*,89.8*,
Cc1ccc2cccc(OC(=O)c3c(F)cccc3Cl)c2n1,2.4,7.5,0.2,/,/,-2.1,/,/,
COc1ccc2cc(C3=CC(=O)CCC3)ccc2c1,i,-231.6,24.0*,/,/,-93.5,-46.9,-48.9,
Cc1[nH]nc2c1C(c1ccccc1)N(Cc1ccccc1)C2=O (stereo unspecified),0.0,0.8,0.4,/,/,/,/,/,
Cc1ccc(Cl)cc1NS(=O)(=O)c1ccccc1,-1.0,-0.7,0.3,/,/,-18.7,/,/,
COc1cccc(C2c3[nH]c4ccccc4c3CCN2CCCn2cccn2)c1 (stereo unspecified),-20.1,-8.2,5.4,2.9,42.7,-2.2,/,/,
CC(=O)Oc1ccc2cc(-c3nc4ccccc4n3C)c(=O)oc2c1,i,i,38.7*,8.6,-1.8,-77.1,75.7*,79.5*,
O=C(/C=C/c1ccc(F)cc1)Nc1ccc2[nH]c(=O)[nH]c2c1,-8.1,-4.0,34.6*,4.5,-5.9,-9.1,100.6*,92.9*,
COCCNC(=O)c1cc2cc3ccc(OC)cc3nc2o1,i,i,34.8*,2.0,-2.7,-18.5,67.3*,78.1*,
CS/C(=C\[N+](=O)[O-])Nc1ccccc1,-6.0,0.7,0.1,-0.5,0.5,-7.7,/,/,
Cc1cc(=O)oc2cc(NS(=O)(=O)c3ccccc3)ccc12,i,i,66.6*,0.8,7.6,-26.1,76.3*,76.3*,

# High-throughput results: PubChem, several laboratories
